Results gathered from unrelated publications.
Lines come from different studies, so protocols differ.
Target: Dual specificity tyrosine-phosphorylation-regulated kinase 2 (DYRK2, Homo sapiens, UniProt Q92630)
Residues used in one study (Q92630 1-601): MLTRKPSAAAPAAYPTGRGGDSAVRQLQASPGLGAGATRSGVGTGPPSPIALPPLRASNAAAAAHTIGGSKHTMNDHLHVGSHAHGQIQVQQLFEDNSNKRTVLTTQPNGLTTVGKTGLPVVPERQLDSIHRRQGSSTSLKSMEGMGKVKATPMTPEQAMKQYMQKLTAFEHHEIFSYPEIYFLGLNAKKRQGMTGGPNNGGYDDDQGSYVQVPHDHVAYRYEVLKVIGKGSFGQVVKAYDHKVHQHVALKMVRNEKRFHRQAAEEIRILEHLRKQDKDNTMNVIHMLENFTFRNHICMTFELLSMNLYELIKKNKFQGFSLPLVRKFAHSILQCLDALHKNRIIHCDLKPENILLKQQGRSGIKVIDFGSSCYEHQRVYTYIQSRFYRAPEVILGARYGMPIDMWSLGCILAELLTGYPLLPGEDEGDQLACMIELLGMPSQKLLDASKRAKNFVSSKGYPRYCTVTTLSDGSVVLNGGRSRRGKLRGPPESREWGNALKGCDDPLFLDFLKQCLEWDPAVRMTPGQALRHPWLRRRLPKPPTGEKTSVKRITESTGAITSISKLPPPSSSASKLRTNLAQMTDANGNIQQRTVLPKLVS

O=C(O)c1ccc2c(c1)nc(NCc1ccccc1)c1ncncc12 — remaining activity (enzyme activity, inhibitor, radiometric; 1 µM): 37%
CCN(CC)CCNC(=O)c1c(C)[nH]c(/C=C2\C(=O)Nc3ccc(F)cc32)c1C — inhibition (enzyme activity, inhibitor; 10 µM): 36%
CN(C)CC#Cc1ccc(OCCCc2sc(N3CCc4cccc(C(=O)Nc5nc6ccccc6s5)c4C3)nc2C(=O)O)c(F)c1 — remaining binding (cell-free assay, competition with immobilised ligand; 1 µM): 100%
FC(F)(F)Oc1cccc(-c2cnc3ccc(-c4ccncc4)nn23)c1 — activity vs control (enzyme activity, inhibitor, radiometric; 1 µM): 52%
COc1cccc(Nc2nc3cc(C(=O)O)ccc3c3cnccc23)c1 — remaining activity (enzyme activity, inhibitor, radiometric; 1 µM): 14%
O=C(NCCCC1CCCCC1)c1ccc(CNC(=O)c2cnn(-c3ccccc3)c2C(F)(F)F)cc1 — remaining binding (cell-free assay, competition with immobilised ligand; 0.1 µM): 100%
O=C(O)c1ccc2c(c1)nc(Nc1ccc3ccccc3c1)c1ncncc12 — remaining activity (enzyme activity, inhibitor, radiometric; 1 µM): 1%
CC/C(=N\NC(=O)NCc1cccc(O)c1)c1ccc(O)c(C)c1O — inhibition (enzyme activity, inhibitor; 0.1 µM): -0.2%
Cc1c[nH]c2nccc(Oc3c(F)cc(Nc4cc(Cl)nc(N)n4)cc3F)c12 — remaining binding (cell-free assay, competition with immobilised ligand; 0.1 µM): 100%
COc1cccc(CCNc2nc3cc(C(=O)O)ccc3c3cncnc23)c1 — remaining activity (enzyme activity, inhibitor, radiometric; 1 µM): 59%
COc1ccc(COc2ccc(Cc3cnc(N)nc3N)cc2OC)cc1 — remaining signal (cell-free assay; 0.5 µM): 105%
O=C(O)c1ccc2c(c1)nc(NCCc1ccccc1)c1ncncc12 — remaining activity (enzyme activity, inhibitor, radiometric; 1 µM): 45%
NS(=O)(=O)c1cc(NC(=O)C2(c3ccccc3Cl)CC2)ccc1Oc1cccc(Cl)c1 — remaining binding (cell-free assay, competition with immobilised ligand; 1 µM): 81%
N#Cc1cccc(Nc2nc3cc(C(=O)O)ccc3c3cncnc23)c1 — remaining activity (enzyme activity, inhibitor, radiometric; 1 µM): 55%
CNC(=O)c1cc(Oc2ccc(NC(=O)Nc3ccc(Cl)c(C(F)(F)F)c3)cc2)ccn1 — inhibition (enzyme activity, inhibitor; 0.3 µM): -3%
Cc1cc(C)c(-n2ccn3nc(-c4cccnc4)cc23)cc1NC(=O)c1cc(C#N)cc(S(F)(F)(F)(F)F)c1 — remaining binding (cell-free assay, competition with immobilised ligand; 0.1 µM): 82.5%
Cc1ccc(Nc2nccc(N(C)c3ccc4c(C)n(C)nc4c3)n2)cc1S(N)(=O)=O — inhibition (enzyme activity, inhibitor; 0.3 µM): -8%
Cc1ccc(NC(=O)c2ccc(CN3CCN(C)CC3)cc2)cc1Nc1nc(-c2cccnc2)cs1 — remaining signal (cell-free assay; 0.5 µM): 109%
Nc1ncnc2occ(-c3ccc(NC(=O)Nc4cc(C(F)(F)F)ccc4F)cc3)c12 — remaining signal (cell-free assay, inhibitor; 20 µM): 19%
C[S+]([O-])c1ccc(-c2nc(-c3ccncc3)c(-c3ccc(F)cc3)[nH]2)cc1 (stereo not shown) — remaining signal (cell-free assay; 0.5 µM): 98.7%
Cn1cnc(Br)c1C1=CN(c2ncnc3[nH]cnc23)CCS1 — inhibition (enzyme activity, inhibitor, radiometric; 2 µM): 98.3%
O=C(O)c1ccc2c(c1)nc(NCCc1cccc(Cl)c1)c1ccncc12 — remaining activity (enzyme activity, inhibitor, radiometric; 1 µM): 29%
CSc1cccnc1N1CCN(Cc2nc3ccccc3[nH]2)CC1 — remaining binding (cell-free assay, competition with immobilised ligand; 1 µM): 81%
COc1cc(/C=C/C(=O)CC(=O)/C=C/c2ccc(O)c(OC)c2)ccc1O — activity vs control (enzyme activity, inhibitor; 1 µM): 5%
O=C(O)c1cc(-c2ccc(C3CCNCC3)cc2)c2ccc(-c3ccc(C(F)(F)F)cc3)cc2c1 — remaining binding (cell-free assay, competition with immobilised ligand; 1 µM): 100%
O=C(O)c1ccc2c(c1)nc(NCCc1cccc(F)c1)c1ncncc12 — remaining activity (enzyme activity, inhibitor, radiometric; 1 µM): 52%
Cn1cncc1C1=CN(c2ncnc3[nH]cnc23)CCS1 — inhibition (enzyme activity, inhibitor, radiometric; 2 µM): 91.2%
NS(=O)(=O)c1cc(NC(=O)Cc2ccccc2)ccc1Oc1cccc(Cl)c1 — remaining binding (cell-free assay, competition with immobilised ligand; 1 µM): 100%
